For orientation: IC50 means the concentration needed to halve the response being measured.

The species named for the assay is Rattus norvegicus. Briefly: Inhibitory activity against the PDGF-induced proliferation of rat aortic smooth muscle cell (RAoSMC). It is filed as functional, organism-based. The essentials: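 Smooth muscle cells isolated from rat thoracic aorta, kept in DMEM with 10% FBS. Seeded in triplicate at 1×10³ cells/well and grown 24 h, then starved in 0.2% FBS for 72 h. Treated for 48 h in DMEM with PDGF (5 ng/mL) and 5% FBS. Proliferation read by WST-1 uptake (colorimetric); IC50 derived by comparison with mycophenolic acid standard.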
`O=C1C(Cl)=C(Nc2ccccc2)C(=O)c2[nH]cnc21` came in with an IC50 of 5500 nM.
The result for `O=C1C(Cl)=C(Nc2cccc(Br)c2)C(=O)c2[nH]cnc21` reads 1600 nM; that for `O=C1C(Br)=C(Nc2ccc(F)cc2)C(=O)c2[nH]cnc21`, 1000 nM.
In the case of `O=C1C(Br)=C(Nc2cccc(I)c2)C(=O)c2[nH]cnc21`, the IC50 is 2500 nM.
The result for `Cc1nc2c([nH]1)C(=O)/C(=N/c1ccc(F)c(F)c1F)C(Cl)=C2O` reads 1100 nM; that for `COc1ccc(OC)c2[nH]cnc12`, > 100000 nM; that for `Cc1nc2c([nH]1)C(=O)/C(=N/c1ccccc1)C(Cl)=C2O`, 800 nM.
The result for `Cc1ccc(NC2=C(Br)C(=O)c3nc[nH]c3C2=O)cc1` reads 1000 nM; that for `Cc1nc2c([nH]1)C(=O)/C(=N/c1cccc(Br)c1)C(Cl)=C2O`, 1000 nM; that for `Cc1nc2c([nH]1)C(=O)/C(=N/c1ccc(F)cc1)C(Cl)=C2O`, 3000 nM.
With `O=C1C(Cl)=C(Nc2ccccc2)C(=O)c2[nH]c(C(F)(F)F)nc21` the figure was 50000 nM.
As for `Cc1nc2c([nH]1)C(=O)/C(=N/c1cccc(Cl)c1)C(Cl)=C2O`, the IC50 was found to be 900 nM.
The result for `O=C1C(Cl)=C(Nc2cccc(Cl)c2)C(=O)c2[nH]cnc21` reads 1400 nM; that for `O=C1C(Cl)=C(Nc2cccc(I)c2)C(=O)c2[nH]cnc21`, 1300 nM; that for `O=C1C(Br)=C(Nc2ccc(Cl)cc2)C(=O)c2[nH]cnc21`, 4000 nM.
With `O=C1C(Br)=C(Nc2ccccc2)C(=O)c2[nH]cnc21` the figure was 1100 nM.
Regarding `O=C1C(Cl)=C(Nc2ccc(I)cc2)C(=O)c2[nH]c(C(F)(F)F)nc21`, the IC50 turned out to be 25000 nM.
With `O=C1C(Cl)=C(Nc2ccc(Cl)cc2)C(=O)c2[nH]c(C(F)(F)F)nc21` the figure was 15000 nM.
The result for `Cc1ccc(NC2=C(Cl)C(=O)c3nc(C(F)(F)F)[nH]c3C2=O)cc1` reads 40000 nM; that for `COc1ccc(OC)c2[nH]c(C)nc12`, > 100000 nM.
The result for `O=C1C(Cl)=C(Nc2ccc(I)cc2)C(=O)c2[nH]cnc21` reads 1300 nM.
Consider `O=C1C(Cl)=C(Nc2ccc(F)cc2)C(=O)c2[nH]c(C(F)(F)F)nc21`, for which the IC50 is 12000 nM.
The result for `Cc1nc2c([nH]1)C(=O)/C(=N/c1ccc(I)cc1)C(Cl)=C2O` reads 1000 nM.
The result for `O=C1C(Cl)=C(Nc2ccc(F)cc2)C(=O)c2[nH]cnc21` reads 1200 nM; that for `Cc1nc2c([nH]1)C(=O)/C(=N/c1ccc(F)cc1F)C(Cl)=C2O`, 1200 nM; that for `Cc1ccc(NC2=C(Cl)C(=O)c3nc[nH]c3C2=O)cc1`, 1400 nM.
With `O=C1C(Cl)=C(Nc2ccc(C(F)(F)F)cc2)C(=O)c2[nH]cnc21` the figure was 2500 nM; with `O=C1C(Cl)=C(Nc2ccc(C(F)(F)F)cc2)C(=O)c2[nH]c(C(F)(F)F)nc21`, 20000 nM; with `Cc1ccc(NC2=C(Cl)C(=O)c3nc(C)[nH]c3C2=O)cc1`, 800 nM.
`Cc1nc2c([nH]1)C(=O)/C(=N/c1ccc(Cl)cc1)C(Cl)=C2O` came in with an IC50 of 2800 nM.
The result for `O=C1C(Cl)=C(Nc2ccc(F)c(F)c2)C(=O)c2[nH]cnc21` reads 1100 nM.
With `Cc1nc2c([nH]1)C(=O)/C(=N/c1ccc(Cl)cc1Cl)C(Cl)=C2O` the figure was 800 nM; with `O=C1C(Br)=C(Nc2ccc(C(F)(F)F)cc2)C(=O)c2[nH]cnc21`, 3100 nM.
With `Cc1nc2c([nH]1)C(=O)/C(=N/c1cccc(Cl)c1Cl)C(Cl)=C2O` the figure was 600 nM.
`Cc1nc2c([nH]1)C(=O)/C(=N/c1ccc(C(F)(F)F)cc1)C(Cl)=C2O` displayed an IC50 of 600 nM.
With `COc1c(C)c2c(c(O)c1C/C=C(\C)CCC(=O)O)C(=O)OC2` [MYCOPHENOLIC ACID] the figure was 1000 nM.
